Assay [1] concerns the target Focal adhesion kinase 1 (Homo sapiens) (UniProt Q05397). Nature of the assay: Inhibition of human recombinant FAK at 40 nM related to control ULK1.
In assay [2] the target is T1, Bone morphogenetic protein receptor type-2 (Homo sapiens) (UniProt Q13873).
T1 sequence (whole entry): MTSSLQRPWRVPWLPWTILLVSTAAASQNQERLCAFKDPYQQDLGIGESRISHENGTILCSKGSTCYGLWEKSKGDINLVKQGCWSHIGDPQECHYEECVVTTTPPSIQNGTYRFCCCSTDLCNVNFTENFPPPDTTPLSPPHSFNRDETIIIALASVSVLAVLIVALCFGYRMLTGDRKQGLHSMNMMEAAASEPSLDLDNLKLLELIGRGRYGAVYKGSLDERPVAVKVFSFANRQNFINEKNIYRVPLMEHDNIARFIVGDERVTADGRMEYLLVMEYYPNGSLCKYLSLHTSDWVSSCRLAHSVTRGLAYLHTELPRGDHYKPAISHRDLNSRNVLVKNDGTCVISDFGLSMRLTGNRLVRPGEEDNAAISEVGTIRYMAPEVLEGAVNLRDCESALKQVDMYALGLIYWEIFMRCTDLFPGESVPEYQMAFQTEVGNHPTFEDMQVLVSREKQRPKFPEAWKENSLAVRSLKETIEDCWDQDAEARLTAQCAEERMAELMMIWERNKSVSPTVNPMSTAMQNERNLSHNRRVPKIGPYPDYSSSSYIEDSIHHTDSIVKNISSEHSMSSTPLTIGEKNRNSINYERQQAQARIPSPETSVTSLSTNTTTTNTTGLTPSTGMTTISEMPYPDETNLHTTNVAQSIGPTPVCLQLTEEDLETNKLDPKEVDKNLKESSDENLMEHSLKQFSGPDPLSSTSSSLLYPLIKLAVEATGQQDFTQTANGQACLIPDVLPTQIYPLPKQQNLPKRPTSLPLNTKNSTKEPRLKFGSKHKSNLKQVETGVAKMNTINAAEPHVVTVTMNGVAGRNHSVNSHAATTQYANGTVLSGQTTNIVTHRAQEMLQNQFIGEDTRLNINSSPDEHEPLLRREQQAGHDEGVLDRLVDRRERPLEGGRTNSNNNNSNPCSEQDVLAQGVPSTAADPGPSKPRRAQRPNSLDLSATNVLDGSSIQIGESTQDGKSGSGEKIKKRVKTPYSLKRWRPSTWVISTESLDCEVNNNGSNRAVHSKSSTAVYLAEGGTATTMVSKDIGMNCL
Nature of the assay: Inhibition of human recombinant BMPR2 at 40 nM in presence of ATP by radiometric assay relative to control.

Another assay is filed under the species Homo sapiens. The assay can be described thus: Inhibition of human recombinant ABL at 40 nM in presence of ATP by radiometric assay relative to control. In a few lines:
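Radiometric activity assays in a panel of 327 human recombinant kinases, each run in duplicate at one inhibitor concentration. Activity remaining is expressed as percent of vehicle control, and percent inhibition is calculated as 100% minus percent activity remaining.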

Assay [3] addresses T2, Tyrosine-protein kinase Mer (Homo sapiens) (UniProt Q12866).
T2 sequence (whole entry): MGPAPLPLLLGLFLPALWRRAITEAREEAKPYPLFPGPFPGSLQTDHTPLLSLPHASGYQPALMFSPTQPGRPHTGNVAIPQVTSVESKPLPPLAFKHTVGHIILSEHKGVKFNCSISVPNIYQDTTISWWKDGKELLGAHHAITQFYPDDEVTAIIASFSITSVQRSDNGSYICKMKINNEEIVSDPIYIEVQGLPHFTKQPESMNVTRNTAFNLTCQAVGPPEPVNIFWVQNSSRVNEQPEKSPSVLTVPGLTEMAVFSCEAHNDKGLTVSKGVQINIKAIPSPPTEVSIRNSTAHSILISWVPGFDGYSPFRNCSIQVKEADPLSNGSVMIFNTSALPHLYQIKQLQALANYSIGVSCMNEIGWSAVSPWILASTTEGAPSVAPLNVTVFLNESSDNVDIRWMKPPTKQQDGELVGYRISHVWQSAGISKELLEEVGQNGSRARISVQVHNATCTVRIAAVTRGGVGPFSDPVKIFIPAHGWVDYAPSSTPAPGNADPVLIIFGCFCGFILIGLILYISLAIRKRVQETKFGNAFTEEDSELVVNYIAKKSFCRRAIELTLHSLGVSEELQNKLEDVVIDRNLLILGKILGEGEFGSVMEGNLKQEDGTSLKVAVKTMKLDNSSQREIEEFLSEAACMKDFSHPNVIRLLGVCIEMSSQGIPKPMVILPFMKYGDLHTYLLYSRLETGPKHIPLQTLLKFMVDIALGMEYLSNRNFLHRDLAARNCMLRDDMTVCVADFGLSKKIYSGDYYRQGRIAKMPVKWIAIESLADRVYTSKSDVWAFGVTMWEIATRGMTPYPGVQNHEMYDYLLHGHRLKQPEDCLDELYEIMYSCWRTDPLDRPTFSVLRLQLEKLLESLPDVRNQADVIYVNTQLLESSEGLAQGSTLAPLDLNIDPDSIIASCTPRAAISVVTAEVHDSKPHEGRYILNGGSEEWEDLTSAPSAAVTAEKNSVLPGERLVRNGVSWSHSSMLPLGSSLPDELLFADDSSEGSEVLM
The assay can be described thus: Inhibition of human recombinant MER at 500 nM related to control ULK1.

Assay [4] deals with T3, Rhodopsin kinase GRK1 (Homo sapiens) (UniProt Q15835).
T3 sequence (whole entry): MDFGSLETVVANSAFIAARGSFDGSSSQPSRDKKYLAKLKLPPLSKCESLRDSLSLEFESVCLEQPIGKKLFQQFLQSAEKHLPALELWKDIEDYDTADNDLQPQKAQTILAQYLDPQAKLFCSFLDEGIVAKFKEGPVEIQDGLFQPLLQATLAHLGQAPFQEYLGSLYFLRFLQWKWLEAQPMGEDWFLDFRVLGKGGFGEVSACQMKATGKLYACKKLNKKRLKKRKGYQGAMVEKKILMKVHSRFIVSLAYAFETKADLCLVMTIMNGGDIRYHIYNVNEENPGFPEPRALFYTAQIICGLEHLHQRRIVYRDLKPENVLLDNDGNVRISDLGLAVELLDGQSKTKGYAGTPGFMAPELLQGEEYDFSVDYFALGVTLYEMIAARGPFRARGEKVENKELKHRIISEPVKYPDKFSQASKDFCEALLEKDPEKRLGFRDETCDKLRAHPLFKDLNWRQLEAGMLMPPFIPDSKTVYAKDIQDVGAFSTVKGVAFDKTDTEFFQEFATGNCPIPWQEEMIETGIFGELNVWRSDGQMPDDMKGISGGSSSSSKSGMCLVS
The assay can be described thus: Inhibition of human recombinant RHOK at 500 nM related to control ULK1.

In assay [5] the target is Rho-associated protein kinase 2 (Homo sapiens) (UniProt O75116). Nature of the assay: Inhibition of human recombinant ROCK2 at 15 nM in presence of ATP by radiometric assay relative to control.
Assay [6] addresses Protein-tyrosine kinase 6 (Homo sapiens) (UniProt Q13882). Nature of the assay: Inhibition of human recombinant BRK at 15 nM related to control ULK1.

One may read the inhibition as the relative decrease from the control value, in per cent.

Chain of Focal adhesion kinase 1 (Homo sapiens) (Q05397 2-1052 limits assumed): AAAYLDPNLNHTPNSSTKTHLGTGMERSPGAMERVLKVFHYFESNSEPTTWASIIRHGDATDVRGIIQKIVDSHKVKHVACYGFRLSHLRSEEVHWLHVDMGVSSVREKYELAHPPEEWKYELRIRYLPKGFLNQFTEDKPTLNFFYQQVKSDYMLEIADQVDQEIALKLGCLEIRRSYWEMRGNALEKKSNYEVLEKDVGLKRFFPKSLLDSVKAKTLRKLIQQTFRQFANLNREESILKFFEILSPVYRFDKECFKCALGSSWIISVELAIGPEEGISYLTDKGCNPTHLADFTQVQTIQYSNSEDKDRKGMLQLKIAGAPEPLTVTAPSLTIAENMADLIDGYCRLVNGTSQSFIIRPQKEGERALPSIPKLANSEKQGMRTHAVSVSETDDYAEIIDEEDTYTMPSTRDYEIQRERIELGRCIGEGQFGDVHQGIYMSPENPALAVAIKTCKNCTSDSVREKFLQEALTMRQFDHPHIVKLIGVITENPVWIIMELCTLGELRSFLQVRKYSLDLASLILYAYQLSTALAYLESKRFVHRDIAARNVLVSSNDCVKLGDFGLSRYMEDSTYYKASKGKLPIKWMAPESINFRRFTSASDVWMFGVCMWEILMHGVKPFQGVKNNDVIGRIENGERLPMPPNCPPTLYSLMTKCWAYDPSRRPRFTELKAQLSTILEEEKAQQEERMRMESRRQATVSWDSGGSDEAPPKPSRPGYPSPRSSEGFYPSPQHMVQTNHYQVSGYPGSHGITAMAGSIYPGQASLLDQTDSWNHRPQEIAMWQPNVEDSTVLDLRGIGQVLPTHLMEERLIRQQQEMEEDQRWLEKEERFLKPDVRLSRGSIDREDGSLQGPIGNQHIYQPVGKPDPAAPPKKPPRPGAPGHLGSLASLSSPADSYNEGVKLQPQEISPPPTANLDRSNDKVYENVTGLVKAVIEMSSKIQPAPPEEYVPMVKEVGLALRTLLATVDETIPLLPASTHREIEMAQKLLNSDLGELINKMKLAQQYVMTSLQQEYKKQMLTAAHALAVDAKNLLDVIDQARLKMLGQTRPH
Chain of Protein-tyrosine kinase 6 (Homo sapiens) (Q13882 whole entry, looked up): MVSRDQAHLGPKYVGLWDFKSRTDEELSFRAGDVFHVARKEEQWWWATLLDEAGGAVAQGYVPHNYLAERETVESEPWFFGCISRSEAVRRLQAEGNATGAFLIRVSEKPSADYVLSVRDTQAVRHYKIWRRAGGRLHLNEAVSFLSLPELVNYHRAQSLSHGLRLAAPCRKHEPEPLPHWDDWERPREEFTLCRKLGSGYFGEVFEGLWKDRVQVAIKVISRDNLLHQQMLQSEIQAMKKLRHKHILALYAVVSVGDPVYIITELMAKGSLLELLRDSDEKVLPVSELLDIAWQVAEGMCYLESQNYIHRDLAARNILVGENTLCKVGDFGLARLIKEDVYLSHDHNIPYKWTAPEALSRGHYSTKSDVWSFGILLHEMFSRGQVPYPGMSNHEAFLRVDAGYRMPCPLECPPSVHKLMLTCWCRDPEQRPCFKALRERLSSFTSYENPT
Chain of Rho-associated protein kinase 2 (Homo sapiens) (O75116 whole entry, looked up): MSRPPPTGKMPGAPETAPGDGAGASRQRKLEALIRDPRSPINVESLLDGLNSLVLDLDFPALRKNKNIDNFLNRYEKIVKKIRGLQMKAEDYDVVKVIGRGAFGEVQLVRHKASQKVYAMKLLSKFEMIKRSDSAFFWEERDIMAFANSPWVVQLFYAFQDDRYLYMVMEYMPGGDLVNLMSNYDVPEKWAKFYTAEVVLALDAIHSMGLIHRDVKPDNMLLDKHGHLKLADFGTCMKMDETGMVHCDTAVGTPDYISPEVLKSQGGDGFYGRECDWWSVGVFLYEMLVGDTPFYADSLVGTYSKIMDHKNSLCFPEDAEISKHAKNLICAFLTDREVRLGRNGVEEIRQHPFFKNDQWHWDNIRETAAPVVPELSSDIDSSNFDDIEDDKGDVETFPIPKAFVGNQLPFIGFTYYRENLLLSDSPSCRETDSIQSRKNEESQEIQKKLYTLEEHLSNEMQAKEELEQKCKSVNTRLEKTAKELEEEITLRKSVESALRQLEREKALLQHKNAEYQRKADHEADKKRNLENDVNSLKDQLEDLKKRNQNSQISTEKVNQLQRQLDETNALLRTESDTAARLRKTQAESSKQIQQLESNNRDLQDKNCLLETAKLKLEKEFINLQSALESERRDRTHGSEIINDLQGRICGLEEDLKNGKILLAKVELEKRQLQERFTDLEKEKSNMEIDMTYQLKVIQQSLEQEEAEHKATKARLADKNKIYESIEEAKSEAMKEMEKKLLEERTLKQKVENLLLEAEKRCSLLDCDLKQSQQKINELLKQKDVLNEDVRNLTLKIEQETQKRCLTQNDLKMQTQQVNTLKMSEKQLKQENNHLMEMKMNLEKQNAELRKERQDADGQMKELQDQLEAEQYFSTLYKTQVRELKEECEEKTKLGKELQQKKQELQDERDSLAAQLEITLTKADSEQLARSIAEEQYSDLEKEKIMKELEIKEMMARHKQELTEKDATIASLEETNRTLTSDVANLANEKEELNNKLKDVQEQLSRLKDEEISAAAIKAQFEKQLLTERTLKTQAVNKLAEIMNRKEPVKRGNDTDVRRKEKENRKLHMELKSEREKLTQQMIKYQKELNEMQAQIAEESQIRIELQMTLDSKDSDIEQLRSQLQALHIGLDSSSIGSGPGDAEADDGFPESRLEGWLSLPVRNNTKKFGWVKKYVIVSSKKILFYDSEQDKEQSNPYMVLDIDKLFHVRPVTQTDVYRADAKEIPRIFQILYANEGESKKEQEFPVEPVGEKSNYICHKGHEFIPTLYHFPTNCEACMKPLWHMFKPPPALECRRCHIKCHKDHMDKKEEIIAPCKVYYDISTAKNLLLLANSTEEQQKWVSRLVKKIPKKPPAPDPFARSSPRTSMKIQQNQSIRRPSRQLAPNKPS

For `O=C(N[C@@H](C1CC1)C(F)(F)F)c1cc(-c2cnn3cc(-c4ccc(F)cc4)cnc23)cs1`, in assay [1], the fold change (FC) was 0. Further, the inhibition in assay [2] was 6%; in the assay listed under Homo sapiens it was 12%.

For the compound `CNC(=O)c1ccccc1Oc1nc(Nc2cc(OC)c(OC)c(OC)c2)ncc1Br`, the fold change (FC) is 0.12 in assay [3] and 0 in assay [4].

As to `CC(C)[C@H](NC(=O)c1cc(-c2cnn3cc(-c4ccc(OCCN5CCCCC5)cc4)cnc23)cs1)C(F)(F)F`, in assay [5], the inhibition came out at 0%. Further, the fold change (FC) in assay [6] was 0.09.
